Experimental data taken from ChEMBL document CHEMBL1165908, “Novel benzimidazole-pyrimidine conjugates as potent antitumor agents” (Eur J Med Chem, 2010).
Structures can show the parent of a compound that is named as a salt.

Assays:
[1] = system: KB; assay: Cytotoxicity against human KB cells after 3 days by MTT assay; type: functional, cell-based; conditions: 72 h
Summary of the method: (§1)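 Cells grown in RPMI 1640 with 10% fetal calf serum, plated at 2 × 10^4 cells, held 12 h at 37 °C in 5% CO2, then exposed to test sample for 3 days at 37 °C. MTT added for 4 h, formazan dissolved in DMSO, absorbance read at 570 nm. IC50 taken as 50% growth inhibition relative to untreated control; each experiment run at least 3 times.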

[2] = system: SK-OV-3; assay: Cytotoxicity against human SKOV3 cells after 3 days by MTT assay; type: functional, cell-based; conditions: SK-OV-3, 72 h; summary of the method: as §1
[3] = system: SF-268; assay: Cytotoxicity against human SF268 cells after 3 days by MTT assay; type: functional, cell-based; conditions: SF-268, 72 h; summary of the method: as §1
[4] = system: NCI-H460; assay: Cytotoxicity against human NCI-H460 cells after 3 days by MTT assay; type: functional, cell-based; conditions: NCI-H460, 72 h; summary of the method: as §1
[5] = Cytotoxicity against human RKOp27 cells after 3 days by MTT assay; type: functional, cell-based; conditions: RKOp27, 72 h; summary of the method: as §1
[6] = system: HL-60; assay: Cytotoxicity against human HL60 cells after 3 days by MTT assay; type: functional, cell-based; conditions: HL-60, 72 h
[7] = system: U-937; assay: Cytotoxicity against human U937 cells after 3 days by MTT assay; type: functional, cell-based; conditions: U-937, 72 h; summary of the method: as §1
[8] = system: K562; assay: Cytotoxicity against human K562 cells after 3 days by MTT assay; type: functional, cell-based; conditions: K562, 72 h; summary of the method: as §1
[9] = system: G-361; assay: Cytotoxicity against human G361 cells after 3 days by MTT assay; type: functional, cell-based; conditions: G-361, 72 h; summary of the method: as §1
[10] = system: SK-MEL-28; assay: Cytotoxicity against human SK-MEL-28 cells after 3 days by MTT assay; type: functional, cell-based; conditions: SK-MEL-28, 72 h; summary of the method: as §1
[11] = system: GOTO; assay: Cytotoxicity against human GOTO cells after 3 days by MTT assay; type: functional, cell-based; conditions: 72 h; summary of the method: as §1
[12] = system: NB1; assay: Cytotoxicity against human NB-1 cells after 3 days by MTT assay; type: functional, cell-based; conditions: NB1, 72 h; summary of the method: as §1
[13] = Toxicity in ip dosed mouse assessed as mortality after 24 hrs; type: organism-based; conditions: in vivo
Summary of the method: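 Lorke two-phase design in mice, single intraperitoneal dose per group. Phase 1: three groups of three animals, each group one dose, observed 24 h for mortality and general behaviour. Phase 2: 3–4 groups of one mouse, doses chosen from phase 1 findings, observed 24 h. LD50 taken as geometric mean of lowest lethal dose and highest non-lethal dose; reported in mg/kg.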

| SMILES | IC50 [1] [nM] | IC50 [2] [nM] | IC50 [3] [nM] | IC50 [4] [nM] | IC50 [5] [nM] | IC50 [6] [nM] | IC50 [7] [nM] | IC50 [8] [nM] | IC50 [9] [nM] | IC50 [10] [nM] | IC50 [11] [nM] | IC50 [12] [nM] | LD50 at 24 h [13] [mg/kg] |
| --- | --- | --- | --- | --- | --- | --- | --- | --- | --- | --- | --- | --- | --- |
| N#Cc1c(NC(N)=O)nc(SCc2nc3ccccc3[nH]2)nc1-c1ccccc1 | 9.6 | 6.75 | 3.37 | 14.7 | 2.5 | 2.9 | 3.37 | 4.54 | 2.55 | 4.8 | 11.3 | 7.35 | 347 |
| Cc1ccc(S(=O)(=O)N2CCN(c3nc(SCc4nc5ccccc5[nH]4)nc(-c4ccccc4)c3C#N)CC2)cc1 | 3.28 | 4.54 | 7.81 | 22.7 | 2.5 | 4.23 | 4.1 | 11.3 | 4.38 | 4.38 | 4.38 | 6.75 | 345 |
| N#Cc1c(-c2ccccc2)nc(SCc2nc3ccccc3[nH]2)nc1N1CCN(C(=O)c2ccc([N+](=O)[O-])cc2)CC1 | 7.35 | 8.62 | 5.81 | 4.46 | 7.81 | 2.9 | 5.2 | 4.38 | 2.4 | 2.77 | 5.81 | 13.2 | 327 |
| CNc1nc(SCc2nc3ccccc3[nH]2)nc(-c2ccccc2)c1C#N | 2.7 | 3 | 3.2 | 3.2 | 3.7 | 6.57 | 19.2 | 13.2 | 12.5 | 2.87 | 3.28 | 4.46 | 302 |
| N#Cc1c(NNC(N)=S)nc(SCc2nc3ccccc3[nH]2)nc1-c1ccccc1 | 3 | 3 | 3.37 | 3.37 | 3.2 | 4.54 | 3 | 8.9 | 3.96 | 3.2 | 2.55 | 5.81 | 345 |
| N#Cc1c(Nc2nccs2)nc(SCc2nc3ccccc3[nH]2)nc1-c1ccccc1 | 14.7 | 5.81 | 2.55 | 3.37 | 3.2 | 11.9 | 3.8 | 14.7 | 11.9 | 8.9 | 5.1 | 3.2 | 349 |
| N#Cc1c(Nc2ccccn2)nc(SCc2nc3ccccc3[nH]2)nc1-c1ccccc1 | 7.35 | 5.81 | 6.75 | 2.8 | 3.8 | 20 | 2.55 | 7 | 8.9 | 8.9 | 2.5 | 3.9 | 367 |
| N#Cc1c(-c2ccccc2)nc(SCc2nc3ccccc3[nH]2)nc1N1CCN(S(=O)(=O)c2ccccc2[N+](=O)[O-])CC1 | 4.44 | 3.2 | 3 | 3.7 | 5.6 | 2.77 | 3.28 | 14.7 | 9.6 | 8.9 | 3 | 2.5 | 325 |
| N#Cc1c(-c2ccccc2)nc(SCc2nc3ccccc3[nH]2)nc1N1CCN(S(=O)(=O)c2ccccc2)CC1 | 3 | 2.77 | 2.87 | 4.6 | 7.35 | 4.23 | 6.2 | 3 | 8.62 | 6.41 | 5.81 | 3.28 | 327 |
| CN1CCN(c2nc(SCc3nc4ccccc4[nH]3)nc(-c3ccccc3)c2C#N)CC1 | 2.7 | 1600 | 6.9 | 2.84 | 5.4 | 2.8 | 6.75 | 2.4 | 14.7 | 20 | 3.37 | 2.4 | 384 |
| N#Cc1c(Cl)nc(SCc2nc3ccccc3[nH]2)nc1-c1ccccc1 | 3.7 | 3.37 | 3.2 | 3.28 | 4.38 | 4.46 | 4.46 | 11.3 | 12.5 | 3.28 | 8.62 | 2.87 | 313 |
| N#Cc1c(-c2ccccc2)nc(SCc2nc3ccccc3[nH]2)nc1N1CCNCC1 | 2.87 | 2.63 | 20000 | 7.35 | 5.81 | 4 | 5.81 | 4.38 | 2.5 | 2.6 | 3.7 | 6.75 | 300 |
| N#Cc1c(NC(N)=S)nc(SCc2nc3ccccc3[nH]2)nc1-c1ccccc1 | 3.2 | 7.81 | 3.37 | 3.37 | 2.63 | 5.81 | 20 | 11.9 | 5.81 | 4.8 | 4.8 | 11.9 | 327 |
| Cl.N=c1[nH]c(=S)[nH]c2nc(SCc3nc4ccccc4[nH]3)nc(-c3ccccc3)c12 | 7.3 | 3.5 | 3.5 | 3 | 2.5 | 6.75 | 2.8 | 14.7 | 3.37 | 3.37 | 11.9 | 3.28 | 389 |
| N#Cc1c(O)nc(SCc2nc3ccccc3[nH]2)nc1-c1ccccc1 | 6.2 | 2.55 | 3.2 | 2.5 | 6.09 | 2.55 | 3.28 | 4.63 | 3.43 | 7.7 | 7.81 | 6.57 | 345 |
| Cl.N=c1[nH]c(=O)[nH]c2nc(SCc3nc4ccccc4[nH]3)nc(-c3ccccc3)c12 | 2.5 | 3.2 | 2.84 | 2.84 | 2.7 | 3.1 | 2.87 | 14.7 | 3.2 | 8.9 | 8.9 | 11.3 | 346 |
| CCNc1nc(SCc2nc3ccccc3[nH]2)nc(-c2ccccc2)c1C#N | 7.35 | 7.35 | 7.35 | 2.87 | 7.35 | 3.96 | 2.63 | 4.38 | 4.38 | 5.3 | 3.96 | 2.63 | 325 |
| N#Cc1c(Nc2ccncc2)nc(SCc2nc3ccccc3[nH]2)nc1-c1ccccc1 | 3.2 | 4.46 | 2.4 | 2.77 | 5.81 | 2.77 | 7.35 | 10 | 2.55 | 4.46 | 2.55 | 6.75 | 316 |
| N#Cc1c(NN)nc(SCc2nc3ccccc3[nH]2)nc1-c1ccccc1 | 2.55 | 2.7 | 2.77 | 2.6 | 2.55 | 11.9 | 3.9 | 14.7 | 14.7 | 3 | 2.68 | 5.4 | 344 |
| N#Cc1c(-c2ccccc2)nc(SCc2nc3ccccc3[nH]2)nc1N1CCN(C(=O)c2ccccc2)CC1 | 3 | 4 | 2.8 | 3.2 | 2.55 | 6.75 | 2.68 | 3.4 | 2.4 | 8.9 | 8.62 | 7.35 | 327 |
| ClCc1nc2ccccc2[nH]1 | – | – | – | – | – | – | – | – | – | – | – | – | 253 |
| CCCCCOC(=O)Nc1nc(=O)n([C@@H]2O[C@H](C)[C@@H](O)[C@H]2O)cc1F [CAPECITABINE] | – | – | – | – | 4330 | – | – | – | – | – | – | – | – |
| Nc1ccn([C@@H]2O[C@H](CO)[C@@H](O)[C@@H]2O)c(=O)n1 [CYTARABINE] | – | – | 7680 | – | – | – | – | – | – | – | – | – | – |
| COc1cccc2c1C(=O)c1c(O)c3c(c(O)c1C2=O)C[C@@](O)(C(=O)CO)C[C@@H]3O[C@H]1C[C@H](N)[C@H](O)[C@H](C)O1 [DOXORUBICIN] | – | 4160 | – | – | – | – | – | 6.12 | – | – | – | – | – |
| O=c1[nH]cc(F)c(=O)[nH]1 [FLUOROURACIL] | 4460 | – | – | – | – | – | – | – | – | – | – | – | – |
| Nc1ccn([C@@H]2O[C@H](CO)[C@@H](O)C2(F)F)c(=O)n1 [GEMCITABINE HYDROCHLORIDE] | – | – | – | 2130 | – | – | – | – | – | – | – | – | – |
